Experimental data as given in publication PMC2939291 (Experimental parasitology, 2010).
Values after ≈ are worked out from the molar mass of the structure shown. Where two headings read alike, the source gives them in different places.

How the values were obtained:
[1] = tested on: Leishmania amazonensis infected cells; assay: Infection measured by standard Giemsa staining of cells; type: cell-based
[2] = tested on: egfp transfected Leishmania amazonensis amastigotes in THP-1 cells; assay: microbe, parasite or virus in culture; type: cell-based
[3] = tested on: GFP-transfected Leishmania (Viannia) panamensis amastigotes in U937 cell line; details: L. (V.) panamensis in U937 cells, GFP flow cytometry; ref Varela et al., 2009; cited from earlier work
[4] = standard doses (0.3 mg/kg days 1 and 2, increasing to 0.5 mg/kg) during clinical therapy; ref Atkinson, Jr. and Bennett, 1978; cited from earlier work
[5] = tested on: egfp transfected Leishmania amazonensis amastigotes in PBMC derived macrophages; assay: microbe, parasite or virus in culture; type: cell-based
[6] = tested on: human PBMC derived macrophages; type: cell-based
[7] = tested on: human PBMC derived macrophages; assay: Trypan blue dye exclusion cytotoxicity test, human PBMC derived macrophages; type: cell-based
How it was run: (§1)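 Macrophages prepared before testing: THP-1 cells were grown in RPMI 1640 with 10% heat-inactivated FBS at 37°C and 5% CO2, then stimulated with 20 nM PMA. PBMC-derived cells were stimulated with autologous platelet-poor serum. After test compound exposure, clear (viable) and blue cells were counted on a hemocytometer to give percent viability. CC50 came from a variable-slope sigmoidal fit normalised to untreated cells. Assays were run in duplicate.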

THP-1 cells = assay: Trypan blue dye exclusion cytotoxicity test, THP-1 cells; type: cell-based, human
How it was run: as §1

## C[C@@H]1[C@H](O)[C@@H](C)/C=C/C=C/C=C/C=C/C=C/C=C/C=C/[C@H](O[C@@H]2O[C@H](C)[C@@H](O)[C@H](N)[C@@H]2O)C[C@@H]2O[C@](O)(C[C@@H](O)C[C@@H](O)[C@H](O)CC[C@@H](O)C[C@@H](O)CC(=O)O[C@H]1C)C[C@H](O)[C@H]2C(=O)O [Amphotericin B, amphotericin B]
[1]
  EC50: 0.074 µg/mL (≈ 0.0801 µM)
[2]; Leishmania amazonensis, THP-1
  EC50: 0.1445 ± 0.0005 µg/mL (≈ 0.156 µM)
[2]; THP-1 cells, ratio of EC50 and CC50
  Selective Index (SI): 105.2
[3]
  EC50: 0.078 µg/mL (≈ 0.0844 µM)
[4]
  serum level: above 0.2 μg/ml
[5]; Leishmania amazonensis, in Homo sapiens
  EC50: 0.179 ± 0.035 µg/mL (≈ 0.194 µM)
[5]; human PBMC derived macrophages, ratio of EC50 and CC50
  Selective Index (SI): 355.9
[5]; human PBMC derived macrophages, ratio of EC50 and CC50, listed as amphotericin B
  Selective Index (SI): 356

## CCCCCCCCCCCCCCCCOP(=O)([O-])OCC[N+](C)(C)C [Miltefosine, miltefosine]
[2]
  Selective Index (SI): 1.51
[6]
  toxicity against the macrophages: significant toxicity
[5]
  Selective Index (SI): 6.13

## O.O.O.O.O.O.O.O.O.O=C([O-])[C@@H]1[O][Sb](=[O])([O][Sb]2(=[O])[O][C@H]([C@H](O)CO)[C@H](O)[C@H](C(=O)[O-])[O]2)[O][C@H]([C@H](O)CO)[C@@H]1O.[Na+].[Na+].[Na+] (stereo partly drawn) [Sodium stibogluconate, sodium stibogluconate]
[7]
  CC50: 6300 ± 2800 µg/mL
THP-1 cells
  CC50: 4600 ± 1100 µg/mL
[5]; human PBMC derived macrophages, GFP fluorescence
  EC50: 194.8 ± 36.4 µg/mL

## meglumine antimoniate
[3]
  EC50: 20 µg/mL
